Reference: ChEMBL document CHEMBL1125826, “Synthesis and biological activity of 5-amino- and 5-hydroxyquinolones, and the overwhelming influence of the remote N1-substituent in determining the structure-activity relationship” (1991)
In brackets after ≈: the same amount, converted by molar mass.

Columns and labels:
Assay type in all cases: functional
Enterococcus faecalis = test: Antibacterial activity was determined against gram positive organism, Streptococcus faecalis MGH-2; conditions: Enterococcus faecalis; read-out: MIC
How it was run: (§1)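 MIC (µg/mL) by standard microtitration against a panel of 10 Gram-positive and Gram-negative organisms; values averaged from multiple experiments.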

Streptococcus pneumoniae = test: Antibacterial activity was determined against gram positive organism, Streptococcus pneumoniae SV-1; conditions: Streptococcus pneumoniae; read-out: MIC; how it was run: as §1
Escherichia coli [1] = test: Antibacterial activity was determined against gram negative organism, Escherichia coli vogel; conditions: Escherichia coli; read-out: MIC; how it was run: as §1
Bacteria [2] = test: MIC ratio measured as the mean MICs of gram-negative bacteria
How it was run: (§2)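 Geometric mean of the microtitration MICs (µg/mL) over the Gram-negative organisms, and separately over the Gram-positive organisms, of the 10-strain panel; individual MICs averaged from multiple experiments.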

Bacteria [3] = test: Antibacterial activity was determined against gram negative organism, Providencia rettgeri. M1771; conditions: Bacteria; read-out: MIC; how it was run: as §1
Escherichia coli [4] = test: The in vivo potency was determined in female charles river CD-1 mice infected with Escherichia coli after sc administration; conditions: Escherichia coli, sc; read-out: PD50
How it was run: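 Acute lethal systemic infection in female CD-1 mice, 16 mice per route; single subcutaneous dose given at the time of challenge; median protective dose (PD50, mg/kg) determined.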

[5] = target: DNA gyrase (Escherichia coli) (UniProt P0AES6+P0AES4); test: Minimum inhibitory concentration against Escherichia coli DNA-gyrase in supercoiling assay
Bacteria [6] = test: MIC ratio measured as the mean MICs of gram-positive bacteria; how it was run: as §2
Escherichia coli [7] = test: The in vivo potency was determined in female charles river CD-1 mice infected with Escherichia coli after peroral administration; conditions: Escherichia coli, po; read-out: PD50
How it was run: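 Acute lethal systemic infection in female CD-1 mice, 16 mice per route; single dose given orally by gavage at the time of challenge; median protective dose (PD50, mg/kg) determined.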

Enterobacter cloacae = test: Antibacterial activity was determined against gram negative organism, Enterobacter cloacae MA2646; conditions: Enterobacter cloacae; read-out: MIC
Staphylococcus aureus [8] = test: Antibacterial activity was determined against gram positive organism, Staphylococcus aureus UC76; how it was run: as §1
Klebsiella pneumoniae = test: Antibacterial activity was determined against gram negative organism, Klebsiella pneumoniae MGH-2; conditions: Klebsiella pneumoniae; read-out: MIC; how it was run: as §1
Staphylococcus aureus [9] = test: Antibacterial activity was determined against gram positive organism, Staphylococcus aureus H228; conditions: Staphylococcus aureus; read-out: MIC; how it was run: as §1
Streptococcus pyogenes = test: Antibacterial activity was determined against gram positive organism, Streptococcus pyogenes C203; conditions: Streptococcus pyogenes; read-out: MIC; how it was run: as §1
Pseudomonas aeruginosa = test: Antibacterial activity was determined against gram negative organism, Pseudomonas aeruginosa UI-18; conditions: Pseudomonas aeruginosa; read-out: MIC; how it was run: as §1
[10] = Staphylococcus aureus, read-out: MIC

MIC (Staphylococcus aureus [8]) [µg/mL] | SMILES | MIC (Enterococcus faecalis) [µg/mL] | MIC (Streptococcus pneumoniae) [µg/mL] | MIC (Escherichia coli [1]) [µg/mL] | Geometric mean MIC over Gram-negative bacteria (µg/mL) (Bacteria [2]) | MIC (Bacteria [3]) [µg/mL] | ED50 (Escherichia coli [4]) [mg/kg] | MIC [5] [µg/mL] | Geometric mean MIC over Gram-positive bacteria (µg/mL) (Bacteria [6]) | ED50 (Escherichia coli [7]) [mg/kg] | MIC (Enterobacter cloacae) [µg/mL] | MIC (Staphylococcus aureus [8]; [10]) [µg/mL] | MIC (Klebsiella pneumoniae) [µg/mL] | MIC (Staphylococcus aureus [9]) [µg/mL] | MIC (Streptococcus pyogenes) [µg/mL] | MIC (Pseudomonas aeruginosa) [µg/mL]
 | CC1CN(c2c(F)cc3c(=O)c(C(=O)O)cn(C4CC4)c3c2F)CCN1 (centres undefined) | 0.4 (≈ 1.1 µM) | 0.4 (≈ 1.1 µM) | 0.025 (≈ 0.0688 µM) | 0.066 | 0.1 (≈ 0.275 µM) | 0.4 | 1 (≈ 2.75 µM) | 0.26 | 0.8 | 0.05 (≈ 0.138 µM) | 0.1 (≈ 0.275 µM) | 0.025 (≈ 0.0688 µM) | 0.2 (≈ 0.55 µM) | 0.4 (≈ 1.1 µM) | 0.4 (≈ 1.1 µM)
 | CCNCC1CCN(c2c(F)c(N)c3c(=O)c(C(=O)O)cn4c3c2OCC4C)C1 (centres undefined) | 0.4 (≈ 0.989 µM) | 0.4 (≈ 0.989 µM) | 0.8 (≈ 1.98 µM) | 2.09 | 3.1 (≈ 7.66 µM) | 8 | 7.5 (≈ 18.5 µM) | 0.26 | > 100 | 1.6 (≈ 3.96 µM) | 0.1 (≈ 0.247 µM) | 0.8 (≈ 1.98 µM) | 0.8 (≈ 1.98 µM) | 0.1 (≈ 0.247 µM) | 12.5 (≈ 30.9 µM)
 | CCNCC1CCN(c2cc3c(c(N)c2F)c(=O)c(C(=O)O)cn3C2CC2)C1 (centres undefined) | 0.025 (≈ 0.0644 µM) | 0.05 (≈ 0.129 µM) | 0.1 (≈ 0.257 µM) | 0.26 | 0.8 (≈ 2.06 µM) | 3 | 1 (≈ 2.57 µM) | 0.057 | 90 | 0.1 (≈ 0.257 µM) | 0.025 (≈ 0.0644 µM) | 0.2 (≈ 0.515 µM) | 0.2 (≈ 0.515 µM) | 0.1 (≈ 0.257 µM) | 0.8 (≈ 2.06 µM)
 | CC1COc2c(N3CCC(N)C3)c(F)c(N)c3c(=O)c(C(=O)O)cn1c23 (centres undefined) | 0.8 (≈ 2.21 µM) | 0.8 (≈ 2.21 µM) | 0.4 (≈ 1.1 µM) | 0.8 | 1.6 (≈ 4.42 µM) | 23 | 2.5 (≈ 6.9 µM) | 0.7 | > 100 | 0.8 (≈ 2.21 µM) | 0.2 (≈ 0.552 µM) | 0.4 (≈ 1.1 µM) | 0.8 (≈ 2.21 µM) | 1.6 (≈ 4.42 µM) | 1.6 (≈ 4.42 µM)
 | NC1CCN(c2cc3c(c(O)c2F)c(=O)c(C(=O)O)cn3C2CC2)C1 (centres undefined) | 0.2 (≈ 0.576 µM) | 0.05 (≈ 0.144 µM) | 0.013 (≈ 0.0374 µM) | 0.038 | 0.05 (≈ 0.144 µM) | 0.4 | 1 (≈ 2.88 µM) | 0.066 | 3 | 0.025 (≈ 0.072 µM) | 0.013 (≈ 0.0374 µM) | 0.025 (≈ 0.072 µM) | 0.1 (≈ 0.288 µM) | 0.1 (≈ 0.288 µM) | 0.2 (≈ 0.576 µM)
 | O=C(O)c1cn(C2CC2)c2cc(N3CCNCC3)c(F)c(O)c2c1=O | 0.8 (≈ 2.3 µM) | 0.8 (≈ 2.3 µM) | 0.025 (≈ 0.072 µM) |  | 0.1 (≈ 0.288 µM) | 0.1 | 1 (≈ 2.88 µM) |  | 3 | 0.05 (≈ 0.144 µM) | 0.2 (≈ 0.576 µM) | 0.1 (≈ 0.288 µM) | 3.1 (≈ 8.92 µM) | 0.4 (≈ 1.15 µM) | 0.4 (≈ 1.15 µM)
 | CCn1cc(C(=O)O)c(=O)c2c(O)c(F)c(N3CCNCC3)c(F)c21 | 25 (≈ 70.8 µM) | 25 (≈ 70.8 µM) | 0.4 (≈ 1.13 µM) | 0.8 | 1.6 (≈ 4.53 µM) |  | 5 (≈ 14.2 µM) | 12.56 |  | 0.4 (≈ 1.13 µM) | 1.6 (≈ 4.53 µM) | 0.8 (≈ 2.26 µM) | 12.5 (≈ 35.4 µM) | 25 (≈ 70.8 µM) | 1.6 (≈ 4.53 µM)
0.4 (≈ 1.09 µM) | CCn1cc(C(=O)O)c(=O)c2cc(F)c(N3CCNC(C)C3)c(Cl)c21 (centres undefined) | 3.1 (≈ 8.43 µM) | 3.1 (≈ 8.43 µM) | 0.2 (≈ 0.544 µM) | 0.6 | 0.8 (≈ 2.18 µM) |  | 5 (≈ 13.6 µM) | 1.8 |  | 0.2 (≈ 0.544 µM) |  | 0.4 (≈ 1.09 µM) | 1.6 (≈ 4.35 µM) | 3.1 (≈ 8.43 µM) | 6.3 (≈ 17.1 µM)
